Test system: HEK-293T
Assay: Multiplex assay against HEK293T
Type: toxicity, cell-based
Conditions: human
Summary of the method: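 Imaging took place on a CQ1 microscope at 37°C and 5% CO2 once compound had been added to live cells stained at seeding with Hoechst33342, BioTracker Green Microtubule Cytoskeleton Dye, MitoTracker Red and Annexin V Alexa Fluor 680. CellPathfinder machine-learning gating classed cells as Hoechst high-intensity objects or normal cells, classed normal cells as having healthy, pyknosed or fragmented nuclei, and classed pyknosed cells as mitotic or apoptotic. Tubulin, mitochondrial-mass and membrane-permeability phenotypes are per cents of the healthy-nucleus cells.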

[1] = 12 h, 1 µM, compound concentration 1 uM, replicate 1
[2] = 12 h, 1 µM, compound concentration 1 uM, replicate 2
[3] = 12 h, 10 µM, compound concentration 10 uM, replicate 1
[4] = 12 h, 10 µM, compound concentration 10 uM, replicate 2
[5] = 24 h, 1 µM, compound concentration 1 uM, replicate 1
[6] = 24 h, 1 µM, compound concentration 1 uM, replicate 2
[7] = 24 h, 10 µM, compound concentration 10 uM, replicate 1
[8] = 24 h, 10 µM, compound concentration 10 uM, replicate 2
[9] = 48 h, 1 µM, compound concentration 1 uM, replicate 1
[10] = 48 h, 1 µM, compound concentration 1 uM, replicate 2
[11] = 48 h, 10 µM, compound concentration 10 uM, replicate 1
[12] = 48 h, 10 µM, compound concentration 10 uM, replicate 2

## Cc1ccc(C(C)(O)c2nc3ccccc3s2)c(C)c1 (stereo not given)
[1]
  Population Apoptotic (%): 30%
  Population Fragmented Nuclei (%): 19%
  Population Healthy Nuclei (%): 72%
  Population Hoechst High Intensity Objects (%): 4%
  Population Membrane Permeable-Phenotype (%): 1%
  Population Mitochondria Different-Phenotype (%): 36%
  Population Mitotic Cells (%): 70%
  Population Normal (%): 95%
  Population Pyknosed Nuclei (%): 8%
  Population Tubulin-Different-Phenotype (%): 30%
  Total Cell Count: 483
[2]
  Population Apoptotic (%): 41%
  Population Fragmented Nuclei (%): 4%
  Population Healthy Nuclei (%): 79%
  Population Hoechst High Intensity Objects (%): 5%
  Population Membrane Permeable-Phenotype (%): 0%
  Population Mitochondria Different-Phenotype (%): 63%
  Population Mitotic Cells (%): 58%
  Population Normal (%): 94%
  Population Pyknosed Nuclei (%): 16%
  Population Tubulin-Different-Phenotype (%): 25%
  Total Cell Count: 308
[3]
  Population Apoptotic (%): 56%
  Population Fragmented Nuclei (%): 5%
  Population Healthy Nuclei (%): 82%
  Population Hoechst High Intensity Objects (%): 8%
  Population Membrane Permeable-Phenotype (%): 0%
  Population Mitochondria Different-Phenotype (%): 62%
  Population Mitotic Cells (%): 43%
  Population Normal (%): 91%
  Population Pyknosed Nuclei (%): 12%
  Population Tubulin-Different-Phenotype (%): 44%
  Total Cell Count: 412
[4]
  Population Apoptotic (%): 36%
  Population Fragmented Nuclei (%): 7%
  Population Healthy Nuclei (%): 78%
  Population Hoechst High Intensity Objects (%): 7%
  Population Mitochondria Different-Phenotype (%): 72%
  Population Mitotic Cells (%): 63%
  Population Normal (%): 92%
  Population Pyknosed Nuclei (%): 13%
  Population Tubulin-Different-Phenotype (%): 25%
  Total Cell Count: 318
[5]
  Population Apoptotic (%): 26%
  Population Fragmented Nuclei (%): 18%
  Population Healthy Nuclei (%): 73%
  Population Hoechst High Intensity Objects (%): 3%
  Population Membrane Permeable-Phenotype (%): 1%
  Population Mitochondria Different-Phenotype (%): 15%
  Population Mitotic Cells (%): 73%
  Population Normal (%): 96%
  Population Pyknosed Nuclei (%): 8%
  Population Tubulin-Different-Phenotype (%): 11%
  Total Cell Count: 645
[6]
  Population Apoptotic (%): 32%
  Population Fragmented Nuclei (%): 6%
  Population Healthy Nuclei (%): 85%
  Population Membrane Permeable-Phenotype (%): 0%
  Population Mitochondria Different-Phenotype (%): 36%
  Population Mitotic Cells (%): 67%
  Population Pyknosed Nuclei (%): 7%
  Population Tubulin-Different-Phenotype (%): 16%
  Total Cell Count: 447
[7]
  Population Apoptotic (%): 28%
  Population Fragmented Nuclei (%): 6%
  Population Healthy Nuclei (%): 82%
  Population Hoechst High Intensity Objects (%): 8%
  Population Membrane Permeable-Phenotype (%): 0%
  Population Mitochondria Different-Phenotype (%): 42%
  Population Mitotic Cells (%): 71%
  Population Normal (%): 91%
  Population Pyknosed Nuclei (%): 11%
  Population Tubulin-Different-Phenotype (%): 34%
  Total Cell Count: 487
[8]
  Population Apoptotic (%): 36%
  Population Fragmented Nuclei (%): 10%
  Population Healthy Nuclei (%): 78%
  Population Hoechst High Intensity Objects (%): 6%
  Population Mitochondria Different-Phenotype (%): 63%
  Population Mitotic Cells (%): 63%
  Population Normal (%): 93%
  Population Pyknosed Nuclei (%): 10%
  Population Tubulin-Different-Phenotype (%): 23%
  Total Cell Count: 379
[9]
  Population Apoptotic (%): 17%
  Population Fragmented Nuclei (%): 20%
  Population Healthy Nuclei (%): 73%
  Population Hoechst High Intensity Objects (%): 2%
  Population Membrane Permeable-Phenotype (%): 1%
  Population Mitochondria Different-Phenotype (%): 15%
  Population Mitotic Cells (%): 82%
  Population Normal (%): 97%
  Population Pyknosed Nuclei (%): 5%
  Population Tubulin-Different-Phenotype (%): 12%
  Total Cell Count: 964
[10]
  Population Apoptotic (%): 34%
  Population Fragmented Nuclei (%): 13%
  Population Healthy Nuclei (%): 78%
  Population Hoechst High Intensity Objects (%): 3%
  Population Mitochondria Different-Phenotype (%): 22%
  Population Mitotic Cells (%): 65%
  Population Normal (%): 96%
  Population Pyknosed Nuclei (%): 8%
  Population Tubulin-Different-Phenotype (%): 11%
  Total Cell Count: 621
[11]
  Population Apoptotic (%): 33%
  Population Fragmented Nuclei (%): 14%
  Population Healthy Nuclei (%): 76%
  Population Hoechst High Intensity Objects (%): 2%
  Population Membrane Permeable-Phenotype (%): 0%
  Population Mitochondria Different-Phenotype (%): 28%
  Population Mitotic Cells (%): 66%
  Population Normal (%): 97%
  Population Pyknosed Nuclei (%): 9%
  Population Tubulin-Different-Phenotype (%): 18%
  Total Cell Count: 713
[12]
  Population Apoptotic (%): 50%
  Population Fragmented Nuclei (%): 13%
  Population Healthy Nuclei (%): 80%
  Population Hoechst High Intensity Objects (%): 3%
  Population Membrane Permeable-Phenotype (%): 1%
  Population Mitochondria Different-Phenotype (%): 33%
  Population Mitotic Cells (%): 50%
  Population Normal (%): 96%
  Population Pyknosed Nuclei (%): 5%
  Population Tubulin-Different-Phenotype (%): 13%
  Total Cell Count: 508

## CN(C)c1ccnc2sc3c(=O)n(N4CCCCCC4)cnc3c12
[1]
  Population Apoptotic (%): 45%
  Population Fragmented Nuclei (%): 9%
  Population Healthy Nuclei (%): 76%
  Population Hoechst High Intensity Objects (%): 4%
  Population Membrane Permeable-Phenotype (%): 1%
  Population Mitochondria Different-Phenotype (%): 50%
  Population Mitotic Cells (%): 54%
  Population Normal (%): 95%
  Population Pyknosed Nuclei (%): 13%
  Population Tubulin-Different-Phenotype (%): 43%
  Total Cell Count: 360
[2]
  Population Apoptotic (%): 51%
  Population Fragmented Nuclei (%): 5%
  Population Healthy Nuclei (%): 82%
  Population Hoechst High Intensity Objects (%): 8%
  Population Membrane Permeable-Phenotype (%): 0%
  Population Mitochondria Different-Phenotype (%): 67%
  Population Mitotic Cells (%): 48%
  Population Normal (%): 91%
  Population Pyknosed Nuclei (%): 12%
  Population Tubulin-Different-Phenotype (%): 25%
  Total Cell Count: 335
[3]
  Population Apoptotic (%): 36%
  Population Fragmented Nuclei (%): 4%
  Population Healthy Nuclei (%): 81%
  Population Hoechst High Intensity Objects (%): 10%
  Population Membrane Permeable-Phenotype (%): 0%
  Population Mitochondria Different-Phenotype (%): 78%
  Population Mitotic Cells (%): 63%
  Population Normal (%): 89%
  Population Pyknosed Nuclei (%): 14%
  Population Tubulin-Different-Phenotype (%): 79%
  Total Cell Count: 387
[4]
  Population Apoptotic (%): 59%
  Population Fragmented Nuclei (%): 9%
  Population Healthy Nuclei (%): 72%
  Population Hoechst High Intensity Objects (%): 13%
  Population Mitochondria Different-Phenotype (%): 76%
  Population Mitotic Cells (%): 40%
  Population Normal (%): 86%
  Population Pyknosed Nuclei (%): 17%
  Population Tubulin-Different-Phenotype (%): 59%
  Total Cell Count: 308
[5]
  Population Apoptotic (%): 30%
  Population Fragmented Nuclei (%): 10%
  Population Healthy Nuclei (%): 76%
  Population Hoechst High Intensity Objects (%): 4%
  Population Membrane Permeable-Phenotype (%): 1%
  Population Mitochondria Different-Phenotype (%): 27%
  Population Mitotic Cells (%): 70%
  Population Normal (%): 95%
  Population Pyknosed Nuclei (%): 12%
  Population Tubulin-Different-Phenotype (%): 24%
  Total Cell Count: 510
[6]
  Population Apoptotic (%): 25%
  Population Fragmented Nuclei (%): 7%
  Population Healthy Nuclei (%): 84%
  Population Hoechst High Intensity Objects (%): 5%
  Population Membrane Permeable-Phenotype (%): 0%
  Population Mitochondria Different-Phenotype (%): 51%
  Population Mitotic Cells (%): 74%
  Population Normal (%): 94%
  Population Pyknosed Nuclei (%): 7%
  Population Tubulin-Different-Phenotype (%): 22%
  Total Cell Count: 470
[7]
  Population Apoptotic (%): 42%
  Population Fragmented Nuclei (%): 7%
  Population Healthy Nuclei (%): 76%
  Population Hoechst High Intensity Objects (%): 8%
  Population Membrane Permeable-Phenotype (%): 0%
  Population Mitochondria Different-Phenotype (%): 80%
  Population Mitotic Cells (%): 57%
  Population Normal (%): 91%
  Population Pyknosed Nuclei (%): 16%
  Population Tubulin-Different-Phenotype (%): 71%
  Total Cell Count: 428
[8]
  Population Apoptotic (%): 66%
  Population Fragmented Nuclei (%): 10%
  Population Healthy Nuclei (%): 74%
  Population Hoechst High Intensity Objects (%): 13%
  Population Mitochondria Different-Phenotype (%): 75%
  Population Mitotic Cells (%): 33%
  Population Normal (%): 86%
  Population Pyknosed Nuclei (%): 15%
  Population Tubulin-Different-Phenotype (%): 53%
  Total Cell Count: 359
[9]
  Population Apoptotic (%): 27%
  Population Fragmented Nuclei (%): 13%
  Population Healthy Nuclei (%): 78%
  Population Hoechst High Intensity Objects (%): 2%
  Population Membrane Permeable-Phenotype (%): 0%
  Population Mitochondria Different-Phenotype (%): 23%
  Population Mitotic Cells (%): 72%
  Population Normal (%): 97%
  Population Pyknosed Nuclei (%): 7%
  Population Tubulin-Different-Phenotype (%): 14%
  Total Cell Count: 721
[10]
  Population Apoptotic (%): 20%
  Population Fragmented Nuclei (%): 11%
  Population Healthy Nuclei (%): 82%
  Population Hoechst High Intensity Objects (%): 3%
  Population Membrane Permeable-Phenotype (%): 2%
  Population Mitochondria Different-Phenotype (%): 31%
  Population Mitotic Cells (%): 80%
  Population Normal (%): 96%
  Population Pyknosed Nuclei (%): 6%
  Population Tubulin-Different-Phenotype (%): 15%
  Total Cell Count: 663
[11]
  Population Apoptotic (%): 70%
  Population Fragmented Nuclei (%): 15%
  Population Healthy Nuclei (%): 72%
  Population Hoechst High Intensity Objects (%): 8%
  Population Membrane Permeable-Phenotype (%): 0%
  Population Mitochondria Different-Phenotype (%): 66%
  Population Mitotic Cells (%): 29%
  Population Normal (%): 91%
  Population Pyknosed Nuclei (%): 12%
  Population Tubulin-Different-Phenotype (%): 54%
  Total Cell Count: 497
[12]
  Population Apoptotic (%): 57%
  Population Fragmented Nuclei (%): 11%
  Population Healthy Nuclei (%): 75%
  Population Hoechst High Intensity Objects (%): 6%
  Population Mitochondria Different-Phenotype (%): 63%
  Population Mitotic Cells (%): 42%
  Population Normal (%): 93%
  Population Tubulin-Different-Phenotype (%): 45%
  Total Cell Count: 450
